From PubChem BioAssay AID1665 (Sanford-Burnham Center for Chemical Genomics, 2009) come the findings set out here.

The experiment deals with HeLa beta-catenin nuclear translocation, immunofluorescence imaging. The experiment can be described thus: beta-catenin nuclear localization change in HeLa – imaging, HeLa cells, immunofluorescence, high-content, primary screen (AID 1665). The essentials: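 System: Human HeLa cells, endogenous beta-catenin | Compound dosing: 5 µM primary, 0.02–20 µM confirmation | Timing: 24 h compound exposure at 37°C, 5% CO2 | Measured by: Fluorescence imaging of beta-catenin antibody stain plus DAPI | Read-out basis: % activation of per-cell nuclear versus cytoplasmic median beta-catenin signal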

Calls of active or inactive are those of the source.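 Rule for the calls: active = nuclear translocation activity above 50% at 5 µM, with a well cell count of 50 or more; inconclusive = wells under 50 cells across six images, flagged as toxic; inactive = the rest.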

On to `Cc1ccc2nc(/C(C#N)=C\c3ccc([N+](=O)[O-])o3)[nH]c2c1`, for which the EC50, beta-catenin nuclear translocation induction (lower = more potent) is 9.06 µM. Turning to `Oc1c(/C=C/C=C/C=Nc2ccccc2)sc(=S)n1Cc1ccccc1`, the EC50, beta-catenin nuclear translocation induction (lower = more potent) is > 20 µM (inactive).

Consider `C=CC[C@H]1CC(Cc2ccccc2)=C[C@H](CC=C)N1`, for which the EC50, beta-catenin nuclear translocation induction (lower = more potent) is 0.77 µM. For `CCN(CC)c1ccc(/C=C/c2cc(-c3ccccc3)c3ccccc3n2)cc1` the value was 2.56 µM. In the case of `CC[n+]1c(/C=C/C=C/N(C(C)=O)c2ccccc2)sc2ccccc21` it was 8.42 µM; in that of `CCN1/C(=C/C=C/c2oc3ccc4ccccc4c3[n+]2CC)Oc2ccc3ccccc3c21`, 5.18 µM. For `CN1C(=O)/C(=C/c2ccc(N3CCCCCC3)o2)C(=O)NC1=S`, the EC50, beta-catenin nuclear translocation induction (lower = more potent) is 2.9 µM. With `COc1ccc(/C=C(/NC(=O)c2cccc([N+](=O)[O-])c2)C(=O)O)cc1OC`, the EC50, beta-catenin nuclear translocation induction (lower = more potent) was > 20 µM (inactive). Regarding `Cn1c2ccccc2c(=O)c2c(=O)n(Cc3ccco3)c(COc3ccccc3)nc21`, the EC50, beta-catenin nuclear translocation induction (lower = more potent) is > 16 µM (inactive). Turning to `CC1=CC(C)C(COC(N)=O)(COC(N)=O)C(C)C1` (stereo not given), the EC50, beta-catenin nuclear translocation induction (lower = more potent) was 4.49 µM. In the case of `Cn1c(-c2ccccc2)cc2c3no[n+]([O-])c3ccc21`, the EC50, beta-catenin nuclear translocation induction (lower = more potent) is > 20 µM (inactive). In the case of `CN1\C(=C/C=C/C=C/C=[N+](C)C)C(C)(C)c2ccccc21`, the EC50, beta-catenin nuclear translocation induction (lower = more potent) was 9.2 µM. As for `CCC(/C=C1\Sc2ccc(OC)cc2N1CCO)=C\c1sc2ccc(OC)cc2[n+]1CCO`, the EC50, beta-catenin nuclear translocation induction (lower = more potent) was > 20 µM (inactive).

In the case of `Cc1cc(NCCOCCO)n2ncc(-c3ccc(Cl)cc3)c2n1`, the EC50, beta-catenin nuclear translocation induction (lower = more potent) was 8.01 µM. Regarding `Cn1c(O)c(/C=C/C=Nc2ccccc2)c(=O)n(C)c1=S`, the EC50, beta-catenin nuclear translocation induction (lower = more potent) was > 20 µM (inactive). In the case of `Cc1ccc(NC(=O)Nc2ccnc(-c3cccnc3)n2)cc1` it was > 20 µM (inactive); in that of `O=c1ccc2[n+]([O-])c3ccc(O)cc3oc-2c1`, 7.27 µM. In the case of `O=C1NC(=O)C(=C/C=C/c2coc3ccc(Br)cc3c2=O)C(=O)N1`, the EC50, beta-catenin nuclear translocation induction (lower = more potent) was > 20 µM (inactive). Take `COc1ccc2nc3c(cc2c1)c(NC(=O)c1cccs1)nn3CC(C)C`: the EC50, beta-catenin nuclear translocation induction (lower = more potent) is > 20 µM (inactive). On to `COC(=O)c1[nH]c2ccc(Br)cc2c1NC(=O)CN1CCN(C2CCCCC2)CC1`, for which the EC50, beta-catenin nuclear translocation induction (lower = more potent) is 3.85 µM. `CCN1C(=O)/C(=C/C=C2/Sc3ccccc3N2CCO)SC1=S`: the EC50, beta-catenin nuclear translocation induction (lower = more potent) is > 20 µM (inactive). Regarding `C=CCC1C=C(Cc2ccccc2)CC(CC=C)N1` (stereo not given), the EC50, beta-catenin nuclear translocation induction (lower = more potent) is > 20 µM (inactive).

`CCOC(=O)N1CCN(C(=O)c2cc(-c3ccc(OCC)cc3)nc3ccccc23)CC1`: the EC50, beta-catenin nuclear translocation induction (lower = more potent) was 2.06 µM. With `CCN1/C(=C/C=C/C=C/c2sc3ccccc3[n+]2CC)Sc2ccccc21`, the EC50, beta-catenin nuclear translocation induction (lower = more potent) is 3.73 µM. Turning to `O=C(CSc1ncnc2nc[nH]c12)NCCc1ccccc1`, the EC50, beta-catenin nuclear translocation induction (lower = more potent) was 1.75 µM.

As for `CCN1C(c2ccccc2)=C(c2ccccc2)S/C1=C/C=C1\SC(=S)N(C)C1=O`, the EC50, beta-catenin nuclear translocation induction (lower = more potent) was 0.56 µM. With `CCC(/C=C1\Sc2ccc(OC)cc2N1CC)=C\c1sc2ccc(OC)cc2[n+]1CCCS(=O)(=O)[O-]`, the EC50, beta-catenin nuclear translocation induction (lower = more potent) is 4.19 µM.

Regarding `CCN1/C(=C/c2ccc3cc(C)ccc3[n+]2C)Sc2ccc3sccc3c21`, the EC50, beta-catenin nuclear translocation induction (lower = more potent) is > 20 µM (inactive). In the case of `CCCCn1c(O)c(/C=C/C=C/C=Nc2ccccc2)sc1=S` it was 8.79 µM; in that of `CCOC(=O)/C(=C/C=C1\Sc2cc(OCC)c(OCC)cc2N1CC)C(C)=O`, > 20 µM (inactive).
